According to ChEMBL document CHEMBL1129967, “3'-Chloro-3 alpha-(diphenylmethoxy)tropane but not 4'-chloro-3 alpha-(diphenylmethoxy)tropane produces a cocaine-like behavioral profile” (J Med Chem, 1997):

How the values were obtained:
[1] = biological target: Sodium-dependent dopamine transporter (Rattus norvegicus) (UniProt P23977); experiment: Selectivity ratio for [3H]-DA uptake inhibition to DAT binding; type: functional
[2] = biological target: Sodium-dependent serotonin transporter (Rattus norvegicus) (UniProt P31652); experiment: Percent inhibition at 10 uM for displacement of [3H]- citalopram binding at the serotonin transporter (5HTT).
Sodium-dependent serotonin transporter (Rattus norvegicus), sequence (P31652 whole entry): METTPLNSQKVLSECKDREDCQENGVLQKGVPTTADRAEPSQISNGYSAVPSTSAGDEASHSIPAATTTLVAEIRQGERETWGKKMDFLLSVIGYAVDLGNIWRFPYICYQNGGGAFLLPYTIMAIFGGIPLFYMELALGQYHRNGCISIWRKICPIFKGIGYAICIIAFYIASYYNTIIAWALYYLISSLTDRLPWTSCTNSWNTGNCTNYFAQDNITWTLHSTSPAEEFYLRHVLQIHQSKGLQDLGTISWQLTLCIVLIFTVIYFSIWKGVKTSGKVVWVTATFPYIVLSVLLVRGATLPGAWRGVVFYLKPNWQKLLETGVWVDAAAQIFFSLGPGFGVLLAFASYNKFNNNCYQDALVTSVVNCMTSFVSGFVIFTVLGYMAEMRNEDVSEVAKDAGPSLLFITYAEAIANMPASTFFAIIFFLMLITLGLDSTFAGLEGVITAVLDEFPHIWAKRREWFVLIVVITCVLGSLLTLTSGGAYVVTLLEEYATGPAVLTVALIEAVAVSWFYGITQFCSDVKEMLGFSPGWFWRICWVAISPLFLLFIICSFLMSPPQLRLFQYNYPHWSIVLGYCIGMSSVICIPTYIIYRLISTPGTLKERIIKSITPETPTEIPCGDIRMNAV
Method in brief: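 Run by a contract screening service under a published method: [3H]citalopram at 0.7 nM final concentration.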

[3] = biological target: T1, Muscarinic acetylcholine receptor M1 (Rattus norvegicus, UniProt P08482); experiment: Displacement of [3H]pirenzepine binding at Muscarinic acetylcholine receptor M1 in rat brain P2 membranes.; type: cell membranes, Membrane
T1 sequence (P08482 whole entry): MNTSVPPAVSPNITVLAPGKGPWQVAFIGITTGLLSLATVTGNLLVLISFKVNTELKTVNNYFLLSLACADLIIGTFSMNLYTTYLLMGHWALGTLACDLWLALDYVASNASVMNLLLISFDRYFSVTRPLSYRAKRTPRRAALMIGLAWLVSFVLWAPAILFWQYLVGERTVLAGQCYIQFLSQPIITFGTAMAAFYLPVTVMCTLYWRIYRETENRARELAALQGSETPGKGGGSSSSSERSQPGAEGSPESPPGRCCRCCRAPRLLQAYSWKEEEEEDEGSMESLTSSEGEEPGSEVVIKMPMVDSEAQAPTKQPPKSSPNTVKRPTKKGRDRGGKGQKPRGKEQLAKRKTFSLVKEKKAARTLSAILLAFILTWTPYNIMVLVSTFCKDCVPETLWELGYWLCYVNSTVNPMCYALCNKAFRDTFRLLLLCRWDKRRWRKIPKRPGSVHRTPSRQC
Method in brief: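 Rat brain P2 membranes (0.3 mg protein) in 50 mM Tris-HCl pH 7.4 with 5 mM MgCl2 and 5 nM [3H]pirenzepine. Nine competitor concentrations (0.03–300 nM), 60 min at 37 °C, filtered. Nonspecific binding defined with 10 μM QNB.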

[4] = biological target: Norepinephrine transporter (Rattus norvegicus) (UniProt Q9WTR4); experiment: Percent inhibition at 10 uM for displacement of [3H]- desmethylimipramine binding at the norepinephrine transporter (NET) in rat cortex.
Norepinephrine transporter (Rattus norvegicus), sequence (Q9WTR4 as listed by the source): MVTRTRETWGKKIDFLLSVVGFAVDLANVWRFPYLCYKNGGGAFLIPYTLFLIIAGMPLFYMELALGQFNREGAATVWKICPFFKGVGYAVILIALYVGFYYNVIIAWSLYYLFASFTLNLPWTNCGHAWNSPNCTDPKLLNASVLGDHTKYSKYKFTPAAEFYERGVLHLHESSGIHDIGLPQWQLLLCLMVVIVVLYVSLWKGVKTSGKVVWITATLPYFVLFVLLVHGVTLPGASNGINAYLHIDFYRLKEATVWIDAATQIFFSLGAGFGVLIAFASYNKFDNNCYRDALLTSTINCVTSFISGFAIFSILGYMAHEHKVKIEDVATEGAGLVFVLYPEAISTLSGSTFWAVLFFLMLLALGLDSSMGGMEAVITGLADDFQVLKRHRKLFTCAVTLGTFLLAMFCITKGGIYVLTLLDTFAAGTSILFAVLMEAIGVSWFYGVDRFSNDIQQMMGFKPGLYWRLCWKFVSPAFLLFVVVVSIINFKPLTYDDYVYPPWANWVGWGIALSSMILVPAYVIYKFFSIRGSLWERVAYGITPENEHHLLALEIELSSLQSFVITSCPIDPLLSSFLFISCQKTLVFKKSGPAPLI
Method in brief: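 Run by a contract screening service under a published method: [3H]desmethylimipramine at 3.0 nM final concentration.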

[5] = biological target: T2, Sodium-dependent dopamine transporter (Rattus norvegicus, UniProt P23977); experiment: Displacement of [3H]WIN-35428 binding to the dopamine transporter (DAT) in Rat Caudate Putamen
T2 sequence (P23977 whole entry): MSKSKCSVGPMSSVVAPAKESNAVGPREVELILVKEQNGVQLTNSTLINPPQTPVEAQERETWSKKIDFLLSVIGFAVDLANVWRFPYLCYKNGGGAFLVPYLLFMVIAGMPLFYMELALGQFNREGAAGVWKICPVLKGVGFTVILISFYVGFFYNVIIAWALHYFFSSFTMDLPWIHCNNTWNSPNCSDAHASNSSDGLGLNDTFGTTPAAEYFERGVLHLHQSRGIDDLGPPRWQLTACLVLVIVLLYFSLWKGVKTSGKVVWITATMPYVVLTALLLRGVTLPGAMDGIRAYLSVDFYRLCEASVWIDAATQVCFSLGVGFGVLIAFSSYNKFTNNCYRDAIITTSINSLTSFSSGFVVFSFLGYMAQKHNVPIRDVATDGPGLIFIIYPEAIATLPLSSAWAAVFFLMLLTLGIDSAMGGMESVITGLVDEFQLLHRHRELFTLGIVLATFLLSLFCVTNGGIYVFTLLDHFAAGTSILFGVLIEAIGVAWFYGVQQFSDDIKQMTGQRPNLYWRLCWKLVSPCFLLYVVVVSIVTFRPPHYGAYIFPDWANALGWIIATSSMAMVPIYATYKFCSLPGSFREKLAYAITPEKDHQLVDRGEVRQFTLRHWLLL

[6] = biological target: T2, Sodium-dependent dopamine transporter; experiment: [3H]-Dopamine uptake inhibition in rat caudate putamen; type: functional, tissue-based
Method in brief: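 Rat caudate putamen chopped into 225 μm slices, in oxygenated Krebs-HEPES at 37 °C. Filtered, tracer extracted with methanol/HCl and counted; filter blank subtracted. IC50 from the linear portion of the concentration–response curve by linear regression.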

Sodium-dependent dopamine transporter (Rattus norvegicus), sequence (P23977 whole entry): as above

SMILES	Selectivity ratio [1]	I [2]	Ki [3]	I [4]	Ki [5]	IC50 [6]
CN1[C@@H]2CC[C@H]1C[C@@H](OC(c1ccccc1)c1cccc(C(F)(F)F)c1)C2 (some centres not stated)	2.4	59.8%	0.00252 µM	78.5%	0.187 µM	0.457 µM
CN1[C@@H]2CC[C@H]1C[C@@H](OC(c1ccccc1)c1cccc(F)c1)C2 (some centres not stated)	3.7	42.2%	0.0006 µM	82.4%	0.0685 µM	0.25 µM
Cc1ccccc1C(O[C@H]1C[C@H]2CC[C@@H](C1)N2C)c1ccccc1 (some centres not stated)	3.9	35.7%	0.0005 µM	66.5%	0.309 µM	1.2 µM
CN1[C@@H]2CC[C@H]1C[C@@H](OC(c1ccccc1)c1ccccc1F)C2 (some centres not stated)	2.8	22.3%	0.00043 µM	17.8%	0.05 µM	0.14 µM
CN1[C@@H]2CC[C@H]1C[C@@H](OC(c1ccccc1)c1ccccc1N)C2 (some centres not stated) [AMINOBENZTROPINE]	0.2	16%	0.00112 µM	14%	1.84 µM	0.373 µM
CN1[C@@H]2CC[C@H]1C[C@@H](OC(c1cccc(F)c1)c1cccc(F)c1)C2	8.6	72.6%	0.00085 µM	75.6%	0.0474 µM	0.407 µM
CN1[C@@H]2CC[C@H]1C[C@@H](OC(c1ccccc1)c1cccc(Cl)c1)C2 (some centres not stated)	10.6	24.5%	0.00098 µM	74.7%	0.0216 µM	0.228 µM
CN1[C@@H]2CC[C@H]1C[C@@H](OC(c1ccccc1)c1ccccc1Cl)C2 (some centres not stated)	4.4	55.4%	0.00041 µM	76.1%	0.228 µM	0.997 µM
CN1C2CCC1CC(OC(c1ccccc1)c1ccc(Cl)cc1)C2 (configuration not stated)	3.8	34%	0.00148 µM	32%		
